Experimental data published in ChEMBL document CHEMBL3593206, “SAR Studies of Exosite-Binding Substrate-Selective Inhibitors of A Disintegrin And Metalloprotease 17 (ADAM17) and Application as Selective in Vitro Probes” (J Med Chem, 2015).

How the values were obtained:
[1] = molecular target: T1, Disintegrin and metalloproteinase domain-containing protein 10 (Homo sapiens) (UniProt O14672); test: Inhibition of ADAM10 (unknown origin) at 100 uM preincubated for 30 mins followed by substrate addition measured every 30 mins for 2 hrs by fluorescence assay relative to control
T1 sequence (whole entry): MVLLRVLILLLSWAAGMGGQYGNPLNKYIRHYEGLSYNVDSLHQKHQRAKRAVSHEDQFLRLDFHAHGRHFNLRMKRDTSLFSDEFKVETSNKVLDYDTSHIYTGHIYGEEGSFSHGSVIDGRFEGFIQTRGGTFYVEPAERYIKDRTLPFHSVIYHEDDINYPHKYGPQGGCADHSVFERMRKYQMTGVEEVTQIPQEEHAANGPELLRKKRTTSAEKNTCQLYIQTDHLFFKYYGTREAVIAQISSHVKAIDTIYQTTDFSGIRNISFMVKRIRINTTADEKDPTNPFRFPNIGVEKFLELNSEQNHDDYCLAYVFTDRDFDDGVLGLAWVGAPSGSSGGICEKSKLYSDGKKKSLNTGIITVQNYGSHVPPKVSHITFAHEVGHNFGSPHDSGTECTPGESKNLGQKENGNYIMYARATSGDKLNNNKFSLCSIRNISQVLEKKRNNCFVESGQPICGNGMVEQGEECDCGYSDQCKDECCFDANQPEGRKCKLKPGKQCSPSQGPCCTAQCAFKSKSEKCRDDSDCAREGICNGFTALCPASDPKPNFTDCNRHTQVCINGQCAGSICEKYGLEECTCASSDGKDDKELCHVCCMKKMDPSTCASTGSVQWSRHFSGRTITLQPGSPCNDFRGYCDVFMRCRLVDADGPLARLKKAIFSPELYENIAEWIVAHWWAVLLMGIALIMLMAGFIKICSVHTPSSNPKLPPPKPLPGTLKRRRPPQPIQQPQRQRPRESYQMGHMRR
In short: (§1)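 Enzyme at 30 nM (3× solution) in 10 mM Hepes, 0.001% Brij-35, pH 7.5. Inhibitor series of 10 points, 1:3, from 300 μM, preincubated 30 min at RT. Glycosylated substrate added from a 30 μM 3× solution. Fluorescence (ex 360/em 460 nm) read every 30 min for 2 h. Inhibition taken from hydrolysis rates against substrate-only and substrate-plus-enzyme wells.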

[2] = molecular target: T2, Disintegrin and metalloproteinase domain-containing protein 10 (Homo sapiens, UniProt O14672); test: Inhibition of ADAM10 (unknown origin) preincubated for 30 mins followed by substrate addition measured every 30 mins for 2 hrs by fluorescence assay; in short: as §1
T2 sequence (O14672 whole entry): T1 sequence (whole entry)

[3] = molecular target: T3, Disintegrin and metalloproteinase domain-containing protein 17 (Homo sapiens, UniProt P78536); test: Inhibition of ADAM17 (unknown origin) preincubated for 30 mins followed by substrate addition measured every 30 mins for 2 hrs by fluorescence assay; in short: as §1
T3 sequence (P78536 whole entry, the tested form may be a part): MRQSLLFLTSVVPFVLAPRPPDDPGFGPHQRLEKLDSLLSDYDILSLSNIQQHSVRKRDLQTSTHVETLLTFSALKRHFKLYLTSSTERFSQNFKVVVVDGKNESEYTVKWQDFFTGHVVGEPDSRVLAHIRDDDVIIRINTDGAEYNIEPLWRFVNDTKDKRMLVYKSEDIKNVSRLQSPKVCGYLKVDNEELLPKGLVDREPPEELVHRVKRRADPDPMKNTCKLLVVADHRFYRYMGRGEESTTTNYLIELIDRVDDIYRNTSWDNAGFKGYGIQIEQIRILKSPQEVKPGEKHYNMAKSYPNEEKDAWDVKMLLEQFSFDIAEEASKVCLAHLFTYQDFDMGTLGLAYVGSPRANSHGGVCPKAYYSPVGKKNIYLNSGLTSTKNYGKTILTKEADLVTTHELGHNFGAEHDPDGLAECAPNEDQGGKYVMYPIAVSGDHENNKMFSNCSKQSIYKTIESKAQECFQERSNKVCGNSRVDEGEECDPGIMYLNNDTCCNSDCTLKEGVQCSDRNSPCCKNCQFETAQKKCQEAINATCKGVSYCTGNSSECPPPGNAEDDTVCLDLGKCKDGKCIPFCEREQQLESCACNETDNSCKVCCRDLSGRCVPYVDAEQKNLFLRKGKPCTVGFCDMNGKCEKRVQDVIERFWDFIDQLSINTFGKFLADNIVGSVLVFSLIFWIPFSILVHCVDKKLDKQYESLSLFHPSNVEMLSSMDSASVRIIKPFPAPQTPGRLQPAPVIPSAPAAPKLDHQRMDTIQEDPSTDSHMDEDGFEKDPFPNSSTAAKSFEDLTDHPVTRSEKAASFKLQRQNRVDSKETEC

[4] = molecular target: Matrix metalloproteinase-14 (Homo sapiens, UniProt P50281); test: Inhibition of MMP14 (unknown origin) using Mca-KLPGL-Dnp-AR as substrate at 100 uM preincubated for 30 mins followed by substrate addition measured after 1 hr by fluorescence assay relative to control
[5] = molecular target: T3, Disintegrin and metalloproteinase domain-containing protein 17; test: Inhibition of ADAM17 (unknown origin) at 100 uM preincubated for 30 mins followed by substrate addition measured every 30 mins for 2 hrs by fluorescence assay relative to control; in short: as §1
[6] = Cytotoxicity against CHOK1 cells assessed as inhibition of cell viability up to 33 uM after 72 hrs by CellTiter-Glo assay; format: cell-based, Cricetulus griseus; conditions: chinese hamster, cho-k1, 72 h
A549 = test: Cytotoxicity against human A549 cells assessed as inhibition of cell viability up to 33 uM after 72 hrs by CellTiter-Glo assay; format: cell-based; conditions: a549, 72 h
[7] = molecular target: T3, Disintegrin and metalloproteinase domain-containing protein 17; test: Inhibition of ADAM17 in human THP1 cells assessed as inhibition of LPS-stimulated TNFalpha cleavage at 25 uM after 1 hr by AlphaScreen assay relative to control; format: cell-based; conditions: THP-1
In short: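 THP-1 cells grown in RPMI 1640 with 10% FBS and 0.05 mM 2-mercaptoethanol; 3000 cells per well. Compound given in 3% DMSO for 1 h, then LPS added (1 μg/mL final) and cells incubated overnight at 37 °C. TNFα detected by AlphaScreen using anti-TNFα acceptor beads and streptavidin donor beads, each step 1 h in the dark at RT.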

[8] = molecular target: T3, Disintegrin and metalloproteinase domain-containing protein 17; test: Inhibition of ADAM17 in HTSMC assessed as inhibition of LPS-stimulated IL-8 shedding at 10 uM preincubated for 30 mins followed by LPS challenge measured after 4 to 24 hrs by ELISA
In short: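 HTSMCs stimulated with LPS for IL-8 release; compounds at 10 μM. Mean ± SEM, n = 3 from three independent experiments; one-way ANOVA with Dunnett post hoc test.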

[9] = molecular target: T1, Disintegrin and metalloproteinase domain-containing protein 10 (Homo sapiens); test: Inhibition of ADAM10 in HTSMC assessed as inhibition of PMA-stimulated release of CXCL16 at 10 uM preincubated for 30 mins followed by PMA challenge measured after 4 to 24 hrs by ELISA
[10] = molecular target: T3, Disintegrin and metalloproteinase domain-containing protein 17; test: Inhibition of ADAM17 in human HT1080 cells assessed as inhibition of PMA-stimulated PTK7 L622D mutant shedding at 25 to 100 uM after 16 hrs by Western blot analysis; format: cell-based; conditions: HT-1080
In short: (§2)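 PTK7 shedding tested at 25, 50 and 100 μM in PMA-stimulated cells. HT1080 fibrosarcoma cells carried the L622D PTK7 mutant uncleavable by MT1-MMP; SW480 colorectal cells expressed wild-type PTK7 endogenously. Soluble PTK7 was detected.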

[11] = molecular target: T3, Disintegrin and metalloproteinase domain-containing protein 17; test: Inhibition of ADAM17 in human SW480 cells assessed as inhibition of PMA-stimulated wild type PTK7 shedding at 25 to 100 uM after 16 hrs by Western blot analysis; format: cell-based; in short: as §2
[12] = molecular target: T3, Disintegrin and metalloproteinase domain-containing protein 17; test: Inhibition of ADAM17 in human A549 cells assessed as inhibition of PMA-stimulated heregulin shedding at 40 uM incubated for 1 hr followed by PMA stimulation measured after 1 hr; format: cell-based
In short: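 Heregulin shedding in A549 cells, with all compounds tested at 40 μM.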

[13] = molecular target: T1, Disintegrin and metalloproteinase domain-containing protein 10 (Homo sapiens); test: Inhibition of ADAM10 in human A549 cells assessed as inhibition of betacellulin shedding at 40 uM after 1 hr by ELISA; format: cell-based
In short: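 A549 cells were tested for betacellulin shedding at 40 μM, with Marimastat at 10 μM as control.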

[14] = molecular target: T3, Disintegrin and metalloproteinase domain-containing protein 17; test: Inhibition of ADAM17 in human A549 cells assessed as effect on PMA-stimulated TGFalpha shedding up to 100 uM preincubated for 1 hr followed by PMA stimulation measured after 1 hr by ELISA; format: cell-based
In short: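 TGFα shedding from PMA-treated A549 cells tested up to 100 μM. Marimastat at 10 μM served as control, with a non-PMA-treated control included; soluble TGFα measured in the supernatant.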

ADAM17 (Homo sapiens) = test: Inhibition of ADAM17 in human SW480 cells assessed as inhibition of PMA-stimulated wild type PTK7 shedding at 25 to 100 uM after 16 hrs by Western blot analysis
[15] = molecular target: T1, Disintegrin and metalloproteinase domain-containing protein 10 (Homo sapiens); test: Inhibition of ADAM10 in HTSMC assessed as inhibition of constitutive release of fractalkine/CX3CL1 at 10 uM preincubated for 30 mins measured after 4 to 24 hrs by ELISA

inhibition [1] [%] | IC50 [2] [µM] | IC50 [3] [µM] | inhibition [4] [%] | inhibition [5] [%] | inhibition [7] [%] | inhibition [8] [%] | inhibition [9] [%] | inhibition [10] [%] | inhibition [11] [%] | inhibition [12] [%] | inhibition [13] [%] | inhibition [14] [%] | inhibition (ADAM17 (Homo sapiens)) [%] | inhibition [15] [%] | Compound | Activity [6] | Activity (A549)
0 | > 100 | 5.7 | 0 | 100 | 57 | 62 | 0 | 0 | 0 | 0 | 0 | 0 | 0 | 0 | CCCC[C@H]1CN([C@@H](Cc2ccc(O)cc2)CN2CCC[C@H]2CN2C(=O)C(=O)NC[C@H]2Cc2ccc3ccccc3c2)C(=O)C(=O)N1CCC12CC3CC(CC(C3)C1)C2 | Non-toxic | Non-toxic
0 | > 100 | 5.4 | 27 | 100 | 36 | 18 | 0 | 0 | 0 | 0 | 0 | 0 | 0 | 0 | O=C1NC[C@H](Cc2ccccc2)N(C[C@@H]2CCCN2C[C@@H](CC2CCCCC2)N2C[C@H](Cc3ccc(O)cc3)N(CCc3ccccc3)C(=O)C2=O)C1=O | Non-toxic | Non-toxic
0 | > 100 | 4.2 | 25 | 95 | 43 | 36 | 0 | 25 | 0 | 100 | 0 | 0 | 0 | 0 | O=C1NC[C@@H](Cc2ccc(O)cc2)N(C[C@@H]2CCCN2C[C@@H](Cc2ccc3ccccc3c2)N2CC(Cc3ccc(O)cc3)N(CCC34CC5CC(CC(C5)C3)C4)C(=O)C2=O)C1=O (single isomer, unassigned) | Non-toxic | Non-toxic
